Measured values: ChEMBL document CHEMBL1136332, “Structure-activity relationship of triaryl propionic acid analogues on the human EP3 prostanoid receptor” (Bioorg Med Chem Lett, 2003)

Legend:
[1] = molecular target: Prostaglandin E2 receptor EP2 subtype (Homo sapiens, UniProt P43116); test: Affinity at human Prostanoid EP2 receptor in the human embryonic kidney (HEK) 293 cell line.; type: cell-based, HEK293
[2] = molecular target: T1, Prostaglandin E2 receptor EP3 subtype (Homo sapiens, UniProt P43115); test: Affinity at human Prostanoid EP3 receptor in the human embryonic kidney (HEK) 293 cell line.; type: cell-based, HEK293
T1 sequence (P43115 whole entry): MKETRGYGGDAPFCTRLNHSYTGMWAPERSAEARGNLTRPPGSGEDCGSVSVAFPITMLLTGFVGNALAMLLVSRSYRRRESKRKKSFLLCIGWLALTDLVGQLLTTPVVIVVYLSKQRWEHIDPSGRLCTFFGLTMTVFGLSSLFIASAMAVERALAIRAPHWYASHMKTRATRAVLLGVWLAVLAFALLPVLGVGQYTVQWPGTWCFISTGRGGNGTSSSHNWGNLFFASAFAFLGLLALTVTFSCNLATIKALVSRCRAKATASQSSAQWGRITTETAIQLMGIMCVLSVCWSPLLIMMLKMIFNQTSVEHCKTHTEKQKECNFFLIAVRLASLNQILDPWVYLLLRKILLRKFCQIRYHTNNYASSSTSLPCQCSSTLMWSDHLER

[3] = molecular target: T2, Prostaglandin E2 receptor EP1 subtype (Homo sapiens, UniProt P34995); test: Affinity at human Prostanoid EP1 receptor in the human embryonic kidney (HEK) 293 cell line.; type: cell-based, HEK293
T2 sequence (P34995 whole entry): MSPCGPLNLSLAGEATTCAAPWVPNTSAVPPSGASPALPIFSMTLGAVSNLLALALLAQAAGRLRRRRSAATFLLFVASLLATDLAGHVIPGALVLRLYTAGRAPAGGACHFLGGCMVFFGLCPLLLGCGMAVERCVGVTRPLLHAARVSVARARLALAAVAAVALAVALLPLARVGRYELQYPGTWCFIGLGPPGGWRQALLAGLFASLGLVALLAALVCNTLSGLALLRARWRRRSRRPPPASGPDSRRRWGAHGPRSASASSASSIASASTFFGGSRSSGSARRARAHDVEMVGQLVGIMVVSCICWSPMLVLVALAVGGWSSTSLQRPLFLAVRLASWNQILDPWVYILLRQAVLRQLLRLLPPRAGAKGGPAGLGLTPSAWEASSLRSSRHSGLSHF

[4] = molecular target: Prostaglandin E2 receptor EP4 subtype (Homo sapiens, UniProt P35408); test: Affinity at human Prostanoid EP4 receptor in the human embryonic kidney (HEK) 293 cell line.; type: cell-based, HEK293
Prostaglandin E2 receptor EP4 subtype, sequence (P35408 whole entry): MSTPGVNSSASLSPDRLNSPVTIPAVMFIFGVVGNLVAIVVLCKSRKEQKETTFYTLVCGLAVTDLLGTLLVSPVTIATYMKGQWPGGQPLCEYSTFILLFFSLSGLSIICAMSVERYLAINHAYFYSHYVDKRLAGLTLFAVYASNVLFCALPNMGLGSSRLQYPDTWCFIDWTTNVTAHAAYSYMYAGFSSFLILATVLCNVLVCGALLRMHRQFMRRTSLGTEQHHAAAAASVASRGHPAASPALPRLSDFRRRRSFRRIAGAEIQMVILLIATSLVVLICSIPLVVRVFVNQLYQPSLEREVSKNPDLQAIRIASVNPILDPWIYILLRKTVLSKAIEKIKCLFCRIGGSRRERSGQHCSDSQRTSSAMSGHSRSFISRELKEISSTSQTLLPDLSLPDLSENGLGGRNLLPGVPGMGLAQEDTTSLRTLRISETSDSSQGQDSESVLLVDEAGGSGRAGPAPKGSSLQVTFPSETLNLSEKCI

[5] = molecular target: T3, Prostaglandin E2 receptor EP3 subtype (Homo sapiens) (UniProt P43115); test: Ability to inhibit the binding of human Prostanoid EP3 receptor to PGE-2 using EP3 functional assay
T3 sequence (whole entry): T1 sequence (P43115 whole entry)
Summary of the method: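 HEL 92.1.7 human erythroleukemia cells, which endogenously express EP3, at 2×10⁵ cells per incubation in HBSS with RO-20174 and forskolin. Antagonist (0–3×10⁻⁶ M, 0.5% DMSO final) preincubated 10 min at 37 °C. Sulprostone (0–3×10⁻⁵ M) was then added as agonist for 10 min at 37 °C. The reaction was stopped by 3 min boiling, and cAMP was read by SPA.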

[6] = molecular target: Prostaglandin F2-alpha receptor (Homo sapiens, UniProt P43088); test: Ability to inhibit the binding of human FP receptor to PGD-2
Prostaglandin F2-alpha receptor, sequence (P43088 whole entry): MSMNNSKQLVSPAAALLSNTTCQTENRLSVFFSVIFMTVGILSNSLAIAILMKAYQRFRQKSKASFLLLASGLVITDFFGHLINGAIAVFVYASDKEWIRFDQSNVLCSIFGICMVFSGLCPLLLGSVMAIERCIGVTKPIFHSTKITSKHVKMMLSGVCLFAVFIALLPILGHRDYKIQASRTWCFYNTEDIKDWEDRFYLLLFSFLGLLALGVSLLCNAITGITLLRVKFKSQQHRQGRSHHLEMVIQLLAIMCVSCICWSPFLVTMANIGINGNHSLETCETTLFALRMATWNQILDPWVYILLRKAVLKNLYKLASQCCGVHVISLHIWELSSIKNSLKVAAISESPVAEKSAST

Prostacyclin receptor = Prostacyclin receptor (Homo sapiens, UniProt P43119); test: Ability to inhibit the binding of human IP receptor to Prostaglandin I2 receptor
Prostacyclin receptor, sequence (P43119 whole entry): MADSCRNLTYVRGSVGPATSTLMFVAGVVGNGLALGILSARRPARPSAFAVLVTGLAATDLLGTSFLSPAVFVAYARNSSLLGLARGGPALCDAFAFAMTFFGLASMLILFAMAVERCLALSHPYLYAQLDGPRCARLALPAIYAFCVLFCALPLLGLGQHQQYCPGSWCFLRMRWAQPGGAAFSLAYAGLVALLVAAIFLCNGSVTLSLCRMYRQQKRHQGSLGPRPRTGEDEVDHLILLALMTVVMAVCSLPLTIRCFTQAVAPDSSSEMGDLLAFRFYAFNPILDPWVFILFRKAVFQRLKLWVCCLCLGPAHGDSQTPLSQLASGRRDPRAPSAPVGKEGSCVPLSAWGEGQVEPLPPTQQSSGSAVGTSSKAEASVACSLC

Thromboxane A2 receptor = molecular target: T4, Thromboxane A2 receptor (Homo sapiens, UniProt P21731); test: Ability to inhibit the binding of human Thromboxane A2 receptor to TXA2
T4 sequence (P21731 whole entry): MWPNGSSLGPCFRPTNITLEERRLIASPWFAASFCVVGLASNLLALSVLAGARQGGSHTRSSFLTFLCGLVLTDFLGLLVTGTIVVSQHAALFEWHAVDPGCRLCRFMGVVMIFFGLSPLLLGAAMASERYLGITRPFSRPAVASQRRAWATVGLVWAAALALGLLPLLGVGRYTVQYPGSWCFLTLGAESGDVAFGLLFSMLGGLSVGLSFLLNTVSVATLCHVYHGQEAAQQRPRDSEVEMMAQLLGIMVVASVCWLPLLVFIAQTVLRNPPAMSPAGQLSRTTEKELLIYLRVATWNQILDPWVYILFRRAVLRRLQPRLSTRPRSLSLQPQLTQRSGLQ

[7] = molecular target: Prostaglandin D2 receptor DP (human) (UniProt Q13258); test: Ability to inhibit the binding of human DP receptor to PGD-2
Prostaglandin D2 receptor DP (human), sequence (Q13258 whole entry, looked up): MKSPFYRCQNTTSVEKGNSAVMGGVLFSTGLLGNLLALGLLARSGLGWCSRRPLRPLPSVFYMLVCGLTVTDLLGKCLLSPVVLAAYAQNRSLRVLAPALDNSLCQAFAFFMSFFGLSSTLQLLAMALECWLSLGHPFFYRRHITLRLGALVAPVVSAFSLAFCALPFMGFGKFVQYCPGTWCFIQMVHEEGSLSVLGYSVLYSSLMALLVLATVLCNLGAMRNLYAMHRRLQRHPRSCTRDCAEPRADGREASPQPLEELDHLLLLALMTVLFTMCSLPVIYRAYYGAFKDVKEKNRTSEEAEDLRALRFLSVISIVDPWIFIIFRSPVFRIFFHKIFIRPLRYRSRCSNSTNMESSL

Prostaglandin E2 receptor EP2 subtype, sequence (P43116 whole entry): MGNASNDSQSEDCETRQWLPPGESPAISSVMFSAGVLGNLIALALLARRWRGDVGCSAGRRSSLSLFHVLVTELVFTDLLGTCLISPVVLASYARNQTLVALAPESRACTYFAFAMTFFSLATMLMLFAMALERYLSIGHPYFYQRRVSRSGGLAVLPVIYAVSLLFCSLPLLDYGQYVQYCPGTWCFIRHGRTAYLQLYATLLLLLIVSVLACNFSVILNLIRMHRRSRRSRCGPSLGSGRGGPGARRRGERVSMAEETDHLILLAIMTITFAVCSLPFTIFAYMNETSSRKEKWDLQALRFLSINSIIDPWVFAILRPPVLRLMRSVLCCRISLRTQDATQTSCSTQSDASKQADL

| SMILES | Ki [1] [µM] | Ki [2] [µM] | Ki [3] [µM] | Ki [4] [µM] | Kb [5] [µM] | Ki [6] [µM] | Ki (Prostacyclin receptor) [µM] | Ki (Thromboxane A2 receptor) [µM] | Ki [7] [µM] |
| --- | --- | --- | --- | --- | --- | --- | --- | --- | --- |
| O=C(O)CCc1ccccc1-c1ccc(-c2ccccc2OCc2ccccc2)s1 | 4.1 | 0.52 | 27 | 1.1 | – | – | – | – | – |
| O=C(O)/C=C/c1ccccc1-c1ccc(Cl)c(Cl)c1 | 7.5 | 1.6 | 10 | > 10 | – | – | – | – | – |
| O=C(O)CNc1ccccc1-c1csc(-c2ccccc2OCc2ccccc2)c1 | 2.5 | 0.052 | 85 | 0.46 | – | – | – | – | – |
| CC(Cc1ccccc1-c1csc(-c2ccccc2OCc2ccccc2)c1)C(=O)O (configuration not stated) | 5.5 | 0.46 | 13 | 0.98 | – | – | – | – | – |
| O=C(O)c1ccc(CCCc2ccccc2OCc2ccccc2)cc1 | 0.15 | 2.3 | 0.23 | 0.44 | – | – | – | – | – |
| CC(Cc1ccccc1-c1cccc(-c2ccccc2OCc2ccccc2)c1)C(=O)O (configuration not stated) | 3.6 | 0.82 | 8.3 | 1.2 | – | – | – | – | – |
| O=C(O)CCc1ccccc1-c1cccc(-c2ccccc2OCc2ccccc2)c1 | 3.7 | 0.055 | 8.3 | 1.8 | – | – | – | – | – |
| Cc1cccc(/C=C/Cc2ccccc2/C=C/C(=O)O)c1OCc1ccccc1 | 8.1 | 0.007 | 12 | 1.9 | – | – | – | – | – |
| O=C(O)C1CC1c1ccccc1-c1csc(-c2ccccc2OCc2ccccc2)c1 (configuration not stated) | 2.3 | 0.003 | 48 | 0.3 | 0.0058 | 22 | 0.71 | 0.4 | 0.12 |
| O=C(O)/C=C/c1ccccc1-c1cccc(-c2ccccc2OCc2ccccc2)c1 | 0.83 | 0.084 | 72 | 1.7 | – | – | – | – | – |
| O=C(CCc1ccccc1-c1cccc(-c2ccccc2OCc2ccccc2)c1)NS(=O)(=O)c1cccs1 | 1.6 | 0.016 | 2.6 | 1.7 | – | – | – | – | – |
| O=C(O)CCCc1ccccc1-c1cccc(-c2ccccc2OCc2ccccc2)c1 | 3.5 | 0.59 | 11.9 | 2 | – | – | – | – | – |
| O=C(O)CCc1ccccc1-c1cccc(-c2ccc(OCc3ccccc3)cc2)c1 | > 97 | 1.5 | > 97 | 21 | – | – | – | – | – |
| O=C(O)CCc1ccccc1-c1csc(-c2ccccc2OCc2ccccc2)c1 | 2.5 | 0.023 | 17.8 | 0.65 | – | – | – | – | – |
| O=C(O)Cc1ccccc1-c1cccc(-c2ccccc2OCc2ccccc2)c1 | 3.6 | 1.7 | 9.3 | 1.1 | – | – | – | – | – |
| O=C(O)CCc1ccccc1-c1cccc(-c2ccccc2OCc2c(Cl)cccc2Cl)c1 | 4.6 | 0.021 | 1.1 | 1.1 | – | – | – | – | – |
| O=C(/C=C/c1ccccc1-c1ccc(Cl)c(Cl)c1)NS(=O)(=O)c1cccs1 | 10 | – | 8.1 | – | – | – | – | – | – |
| CC(CC(=O)O)c1ccccc1-c1csc(-c2ccccc2OCc2ccccc2)c1 (configuration not stated) | 4.6 | 0.035 | 35 | 1.1 | – | – | – | – | – |
| O=C(O)CCc1ccccc1-c1cc(-c2ccccc2OCc2ccccc2)cs1 | 2.9 | 0.027 | 17.5 | 0.76 | – | – | – | – | – |
| O=C(O)CCc1ccccc1-c1cccc(-c2ccccc2COc2ccccc2)c1 | 2.9 | 0.089 | 9.5 | 1 | – | – | – | – | – |
| O=C(O)CCc1ccccc1-c1cccc(-c2ccccc2)c1 | 8.1 | 0.75 | 34 | 6 | – | – | – | – | – |
